Hits are enriched below; roughly 4.3% of the tested compounds scored in any of these assays.
STAT1 inh: STAT1 signaling inhibitors, primary screen, cell-based, HTS, luciferase reporter | AID 920, 2007 | 0.35% of 200,000 active | NIH 3T3 STAT1-luciferase reporter, IFN-gamma, luminescence | inhibition, % at 5.5 µM;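 active = inhibition above a set limit, the mean inhibition across all tested compounds plus 3 SD, cut at about 34% in these data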;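 also: 0% = IFN-gamma with DMSO and 100% = IFN-gamma with 300 µM nifuroxazide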
STAT1 act: STAT1 signaling activators, primary screen, cell-based, HTS, luciferase reporter; activation (% of control), % at 5.5 µM; NIH 3T3 STAT1-luciferase reporter, IFN-gamma, luminescence; 100% = IFN-gamma alone, no compound; AID 932, 2007; 2.6% of 200,000 active;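 active = activation above the screen-wide mean activation plus 3 SD, cut at about 130% in these data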;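 also: raw ratio to IFN-gamma control signal so 100% means no change and 0% no light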
STAT3 act: IL-6 driven STAT3 reporter potentiators, primary screen, U3A cells, luciferase, luminescence, MLSCN library | IL-6 STAT3-luciferase reporter; 100% = signal with IL-6 EC80 alone | 0.91% of 190,000 active | activation (% of control), % at 5.6 µM;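 active = activation above the screen-wide mean of compound activation plus 3 SD, cut at about 130% in these data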;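 also: 0% = background luminescence of wells with medium and substrate only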
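System – human U3A cells carrying STAT3-luciferase construct · Probe or stimulus – Interleukin-6, 33 ng/mL · Schedule – compound 1 h, then IL-6 6 h at 37 °C · Signal – luminescence from STAT3-driven luciferase reporter · Evaluation – percent of IL-6-only median luminescence · Benchmarks – IL-6-only high control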
STAT3 inh: IL-6 driven STAT3 reporter inhibitors, primary screen, U3A cells, luciferase, luminescence, MLSCN library | 0.89% of 190,000 active | IL-6 STAT3-luciferase reporter; host cell line lacks STAT1 | inhibition, % at 5.5 µM | AID 862, 2007;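 active = inhibition above the mean inhibition across all screened compounds plus 3 SD, cut at about 44% in these data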;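 also: 0% = DMSO only wells and 100% = 100 µM nifuroxazide control wells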
An asterisk follows results filed as active.

For COc1cccc(NC(=O)c2ccc(CN3CCOCC3)cc2)c1 the results were STAT1 inh -33.9, STAT1 act 130.6*, STAT3 act 96.5 and STAT3 inh 4.9.
`COc1ccc(-c2nc3ccccc3c(=O)n2CCOc2cc(C)ccc2C)cc1` gave STAT1 inh 3.3, STAT1 act 99.1, STAT3 act 101.7 and STAT3 inh -4.6.
O=C(Oc1ccc(-c2ccccc2)cc1)N1CCOCC1 was read as STAT1 inh -40.6, STAT1 act 137.1*, STAT3 act 87.6 and STAT3 inh 18.3.
For Cc1ccc(NC(=O)c2cc(-c3cccs3)on2)cc1C the results were STAT1 inh -52.4, STAT1 act 145.7*, STAT3 act 99.8 and STAT3 inh 8.8.
O=C(CC12CC3CC(CC(C3)C1)C2)NC(=S)N1CCCCC1 was read as STAT1 inh 0.9, STAT1 act 99.2, STAT3 act 103.7 and STAT3 inh -5.9.
`O=C(Nc1ccc(Cl)cc1)Nc1nc(-c2ccccc2)cs1` gave STAT1 inh -5.1, STAT1 act 103.9, STAT3 act 92.7 and STAT3 inh 18.9.
`Cc1ccsc1C(=O)OCC(=O)N1CCc2ccccc2C1` gave STAT1 inh -49.3, STAT1 act 144.1*, STAT3 act 91.5 and STAT3 inh 16.4.
For Cc1cc[n+](-c2ccccc2)c2ccccc12 the results were STAT1 inh 19.4, STAT1 act 80.3, STAT3 act 94.6 and STAT3 inh 8.5.
For O=C(N/N=C1\CCc2ccccc21)c1ccc(O)cc1 the results were STAT1 inh -49.7, STAT1 act 141.5*, STAT3 act 90.4 and STAT3 inh 16.0.
For COc1ccc(-c2cc(-c3cc(C)ccc3O)[nH]n2)cc1 the results were STAT1 inh -52.7, STAT1 act 146.3*, STAT3 act 139.6* and STAT3 inh -42.1.
For CC(=O)N1CCc2cc(NC(=O)c3ccc(C)cc3)ccc21 the results were STAT1 inh -29.7, STAT1 act 131.0*, STAT3 act 78.0 and STAT3 inh 29.1.
`O=C(Nc1ccc2c(c1)CCC2)c1cnccn1` gave STAT1 inh -46.3, STAT1 act 142.7*, STAT3 act 91.4 and STAT3 inh 9.5.
Screening COc1cc(SC)ccc1C(=O)Nc1cccc(C)n1 returned STAT1 inh -49.7, STAT1 act 143.8*, STAT3 act 91.9 and STAT3 inh 11.7.
`Nc1nonc1-c1nc2ccccc2n1Cc1ccc(F)cc1Cl` gave STAT1 inh -38.3, STAT1 act 134.7*, STAT3 act 160.5* and STAT3 inh -71.6.
`CC(=O)NC(Nc1c(C)n(C)n(-c2ccccc2)c1=O)C(Cl)(Cl)Cl` (centres undefined) gave STAT1 inh 4.9, STAT1 act 94.0, STAT3 act 101.3 and STAT3 inh 3.6.
Screening COc1ccc(C(=O)Nc2nnc(-c3cccs3)s2)cc1 returned STAT1 inh -23.4, STAT1 act 121.6, STAT3 act 156.9* and STAT3 inh -71.5.
O=C(c1ccc(S(=O)(=O)N2CCOCC2)cc1)N(c1cccc(Cl)c1)C1C=CS(=O)(=O)C1 (centres undefined) was read as STAT1 inh 3.4, STAT1 act 96.0, STAT3 act 93.7 and STAT3 inh 13.7.
Screening O=C(O)C1CCCCC1C(=O)NCc1ccccn1 (centres undefined) returned STAT1 inh -9.9, STAT1 act 105.9, STAT3 act 102.0 and STAT3 inh 2.3.
Cc1ccc(C(=O)OCC(=O)Nc2ccccc2)cc1NC(=O)c1ccco1 was read as STAT1 inh -11.3, STAT1 act 110.3, STAT3 act 102.6 and STAT3 inh 5.9.
Screening COc1ccc(/C=N/NC(=O)c2cccc(O)c2)cc1Cn1nc(C)c([N+](=O)[O-])c1C returned STAT1 inh 4.1, STAT1 act 96.6, STAT3 act 117.1 and STAT3 inh -12.8.
`O=C(NC1CCCCC1)C1CC(=O)N(c2cccc([N+](=O)[O-])c2)C1` (centres undefined) gave STAT1 inh 5.7, STAT1 act 94.3, STAT3 act 93.5 and STAT3 inh 10.0.
`COc1cc(/C=N/NC(=O)c2cc(-c3cccn3C)n[nH]2)cc(OC)c1OC` gave STAT1 inh 1.0, STAT1 act 99.1, STAT3 act 134.3* and STAT3 inh -31.8.
COC(=O)/C=C/c1ccc(OC(=O)c2ccncc2)cc1 was read as STAT1 inh -7.3, STAT1 act 106.4, STAT3 act 109.9 and STAT3 inh -6.3.
For Cc1ccc(C(=O)N2CCN(S(C)(=O)=O)C2)cc1 the results were STAT1 inh 2.7, STAT1 act 97.5, STAT3 act 105.2 and STAT3 inh 2.9.
Screening CC1CN(CC(O)COCc2ccc3c(c2)OCO3)CC(C)O1 (centres undefined) returned STAT1 inh -0.2, STAT1 act 98.9, STAT3 act 111.5 and STAT3 inh -8.4.
O=C(c1ccc(N2CCOCC2)cc1)c1cccs1 was read as STAT1 inh -43.9, STAT1 act 140.9*, STAT3 act 67.2 and STAT3 inh 39.3.
Fc1ccccc1Cc1noc(CN2CCC(OCc3cccnc3)CC2)n1 was read as STAT1 inh -1.2, STAT1 act 99.8, STAT3 act 100.0 and STAT3 inh 4.6.
For Cn1cc(CNC(=O)/C=C/c2ccc(Cl)cc2)cn1 the results were STAT1 inh -4.9, STAT1 act 104.1, STAT3 act 101.3 and STAT3 inh -0.3.
`COc1ccc(CNC(=O)CNS(=O)(=O)c2ccc(Cl)cc2)cc1` gave STAT1 inh 5.8, STAT1 act 94.9, STAT3 act 100.1 and STAT3 inh 4.6.
CC(C)CCOc1ccc(C2CC(=O)N(C)C2=O)cc1 (centres undefined) was read as STAT1 inh -8.5, STAT1 act 106.5, STAT3 act 106.3 and STAT3 inh -2.0.
Screening O=C(Nc1ccc(Br)cc1Cl)NC1CC1 returned STAT1 inh 10.7, STAT1 act 89.5, STAT3 act 78.3 and STAT3 inh 33.5.
COc1ccc(C(=O)Cc2ccc(F)cc2)c(OC)c1 was read as STAT1 inh -43.6, STAT1 act 138.5*, STAT3 act 98.5 and STAT3 inh 5.6.
For NC(=S)N/N=C1\CC(n2nnn(-c3cccc(Cl)c3)c2=S)C2COC1O2 (centres undefined) the results were STAT1 inh 3.2, STAT1 act 95.4, STAT3 act 88.9 and STAT3 inh 21.9.
O=C1C2C3c4ccccc4C(c4ccccc43)C2C(=O)N1Cc1ccccn1 (centres undefined) was read as STAT1 inh 8.3, STAT1 act 91.3, STAT3 act 92.8 and STAT3 inh 12.1.
Cc1sc2ncnc(N3CCC(C)CC3)c2c1C was read as STAT1 inh 7.7, STAT1 act 92.9, STAT3 act 98.6 and STAT3 inh 2.8.
`Cc1cccc2c1OCC/C2=N\NC(=O)COc1ccccc1Cl` gave STAT1 inh -33.4, STAT1 act 129.9*, STAT3 act 88.7 and STAT3 inh 15.8.
For CCOC(=O)c1csc(NC(=O)c2ccccc2)n1 the results were STAT1 inh -39.9, STAT1 act 136.1*, STAT3 act 92.2 and STAT3 inh 17.8.
